pEC50, pIC50: −log10 of the molar value. Activity calls are given as the source filed them. The calls are words filed in the database; no cut-off is given here.
Legend:
Vaccinia virus [1] = assay: Antiviral activity against Vaccinia virus WR in BSC1 cells assessed as reduction in plaque formation after 20 hrs; assay type: functional, organism-based; details: Orthopoxvirus vaccinia, BSC-1, 20 h
[2] = Cytotoxicity against african green monkey BSC1 cells after 20 hrs WST-1 based assay; assay type: cell-based, BSC-1; details: chlorocebus aethiops, read-out: TC50
In short: (§1)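 Uninfected BS-C-1 cells in phenol red-free medium, seeded 5000 (20 h), 1000 (3-day) or 200 (5-day) cells/well, exposed next day to compound in two-fold serial dilutions (top 200 µM; 1% DMSO final) at 37°C. WST-1 added 30 min, A450 read. Triplicates; percent cytotoxicity vs DMSO fitted four-parameter sigmoidal for TC50.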

Vaccinia virus [3] = assay: Antiviral activity against Vaccinia virus WR in BSC1 cells assessed as protection from virus-induced lysis of cell monolayer after 20 hrs; assay type: functional, organism-based; details: Orthopoxvirus vaccinia, BSC-1, 20 h
[4] = Cytotoxicity against african green monkey BSC1 cells after 120 hrs WST-1 based assay; assay type: cell-based, BSC-1; details: chlorocebus aethiops, read-out: TC50; in short: as §1
Vaccinia virus [5] = assay: Antiviral activity against Vaccinia virus WR in BSC1 cells assessed as retention of antiviral potency by measuring exogenous double stranded DNA trapping; assay type: functional, organism-based; details: Orthopoxvirus vaccinia, BSC-1
[6] = Cytotoxicity against african green monkey BSC1 cells after 72 hrs WST-1 based assay; assay type: cell-based, BSC-1; details: chlorocebus aethiops, read-out: TC50; in short: as §1
[7] = Selectivity index, TC50 for african green monkey BSC1 cells after 20 hrs to EC50 for Vaccinia virus WR in BSC1 cells after 20 hrs by cell protection assay; assay type: toxicity, cell-based, BSC-1; details: read-out: Selectivity Index
Vaccinia virus [8] = assay: Inhibition of Vaccinia virus DNA synthesis in by rapid plate assay; assay type: functional, organism-based; details: Orthopoxvirus vaccinia
Vaccinia virus [9] = assay: Antiviral activity against Vaccinia virus WR in BSC1 cells assessed as protection from virus-induced lysis of cell monolayer up to 200 uM after 20 hrs; assay type: functional, organism-based; details: Orthopoxvirus vaccinia, BSC-1
Vaccinia virus [10] = assay: Antiviral activity against Vaccinia virus WR in BSC1 cells assessed as reduction in plaque formation up to 200 uM after 20 hrs; assay type: functional, organism-based; details: Orthopoxvirus vaccinia, BSC-1
[11] = Cytotoxicity against african green monkey BSC1 cells up to 200 uM after 20 to 120 hrs WST-1 based assay; assay type: cell-based; details: chlorocebus aethiops, bsc-1; in short: as §1
[12] = Selectivity index, TC50 for african green monkey BSC1 cells after 72 hrs to EC50 for Vaccinia virus WR in BSC1 cells after 72 hrs by cell protection assay; assay type: toxicity, cell-based, BSC-1; details: read-out: Selectivity Index

SMILES	pEC50 (Vaccinia virus [1])	CC50 at 20 h [2] [µM]	pEC50 (Vaccinia virus [3])	CC50 at 120 h [4] [µM]	Activity (Vaccinia virus [5])	CC50 at 72 h [6] [µM]	selectivity ratio at 20 h [7]	pIC50 (Vaccinia virus [8])	Activity (Vaccinia virus [9])	Activity (Vaccinia virus [10])	Activity [11]	selectivity ratio at 72 h [12]
CCC/N=c1\cc(-c2ccccc2)oc2ccc(C)cc12	4.60	> 200	4.24	10	inactive							
O=C1/C(=C/C2CCCO2)CC/C1=C\C1CCCO1 (centres undefined)	4.30	> 100	4.00	50	Active	> 100	> 1	3.62				
CCNc1nc(SCc2ccc(Cl)cc2)nc2sc3c(c12)CCN(C)C3	4.82	115	4.35	5	Active		2.6	3.89				
N=C1S/C(=C/c2ccco2)C(=O)N1c1nccs1	4.12	> 100	4.10	50	Active	> 100	> 1.2	4.49				
Nc1ccn(C[C@@H](CO)OCP(=O)(O)O)c(=O)n1 [CIDOFOVIR]	4.30	> 500		300	Active	> 500	> 3.8					
Cc1ccc2c(Sc3ccc(Cl)cc3)c(C(=O)O)[nH]c2c1	4.12	> 200		120	Active	174	> 1.5	4.37				
N/N=C1\CCCc2c1[nH]c1ccc(C(=O)NN)cc21	4.00	> 200	3.71		inactive	35						
COc1ccc(-c2cc3ccccn3c2C(=O)c2cccnc2)c(OC)c1	4.00	> 200	4.06	60	inactive	152	> 2.3	4.60				
O=C(O)Cn1c2ccc(Cl)cc2c2nc3ccccc3nc21	4.30	> 100	4.00	30	Active	13						
CN(C)CCc1cc2c(c3c1ccc1ccccc13)OCO2								5.27	inactive	inactive	Toxic	
Cc1cc(OC(=O)c2ccco2)nc(SCc2c(Cl)cccc2Cl)n1	4.12	> 100	4.00	> 100	Active	> 100	> 2	4.28				
CCn1c2ccccc2c2ccc(/C=N/n3cnnc3)cc21	4.30	> 200	4.30	3	Active	36	> 4	3.88				
Cc1cc(NCCN2CCCCC2)c2ccc3ccccc3c2n1								5.22	inactive	inactive	Toxic	
CN(C)c1ccc(-c2cccc(-c3ccc(N(C)C)cc3)[o+]2)cc1								5.52	inactive	inactive	Toxic	
CC(=O)n1c2ccccc2c2nc(C)sc21	4.00	> 200		75	Active	> 200	> 1	3.95				
COc1ccc2nc(NC(=N)N)nc(C)c2c1								5.13	inactive	inactive	Toxic	
CC1=CC(C)(C)N=C(Nc2nc(C)c3cc(C)cc(C)c3n2)N1								5.28	inactive	inactive	Toxic	
O=C(Nc1ccccc1C(=O)O)OCC1c2ccccc2-c2ccccc21	4.12	> 200		20	Active	40	> 1.9	4.59				
COC(=O)c1cccc2c1-c1ccccc1/C2=N\O	5.00	127	5.02	20	Active		13.2	3.97				3.2
Cc1cc(/N=C/c2cc(Cl)cc(Cl)c2O)no1	4.12	> 200	4.02	20	Active	50	> 2.1	4.52				
CC1CCCC(C)N1CCNc1nc2ccccc2c2nc(-c3ccccc3)nn12 (centres undefined)								5.14	inactive	inactive	Toxic	
CC[n+]1cc(/C=C2\SC=CN2C)c(C)c2cc(OC)c3ccccc3c21								5.46	inactive	inactive	Toxic	
Cc1ccc2oc(-c3ccccc3)c/c(=N\CCO)c2c1	4.40	> 200	4.24	12	inactive		> 3.5	4.60				
O=C(O)c1ccc(CS(=O)(=O)c2ccccc2)o1								5.13	inactive	inactive	Toxic	
N=C1/C(=C/c2coc3ccccc3c2=O)C(=O)N=C2SC=NN12		> 200		50	Active	> 200	> 1	4.12				
CCOC(=O)CCc1c(CC(=O)OCC)c[nH]c1/C=N/O.Cl								5.42	inactive	inactive	Toxic	
Cc1c(/N=C/c2cc(Br)cc(Br)c2O)cccc1C(=O)O	4.12	> 200	4.00	20	Active	38	> 2	4.59				
Cc1csc2c(N3CCN(C(=O)NC(C)(C)C)CC3)ncnc12	4.82	157	4.30	40	Active		3.1	4.92				
CCN(CC)CCCNc1nc2cc(OC)c(OC)cc2c2nc(-c3ccccc3)nn12								5.23	inactive	inactive	Toxic	

Reference: ChEMBL document CHEMBL1140145, “Identification of non-nucleoside DNA synthesis inhibitors of vaccinia virus by high-throughput screening” (J Med Chem, 2008)
